Only some compounds are listed: those with a hit (about 3.8% of all), similar ones and a draw of the others.
rCAG RNA binder – molecules binding r(CAG) RNA repeats. r(CAG) RNA repeat, TO-PRO-1 dye displacement fluorescence. inhibition, % at 3 µM. 1.3% of 370,000 active. AID 651821;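 active = inhibition above the plate cutoff, the mean of all test compounds on that plate plus 3 SD, cut at about 35% in these data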;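 also: 0% = DMSO alone and 100% = 100 µM mitoxantrone as full dye displacement; higher means more dye released from RNA so lower well fluorescence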
MPTP inh – blocks calcium-induced mitochondrial swelling; isolated mouse mitochondria, Ca2+ swelling absorbance, 30 min; 1.4% of 360,000 active; AID 602449; inhibition, % at 10 µM;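 active = inhibition of 50% or more, scaled per plate between neutral and stimulator controls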;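 also: 0% = DMSO wells given calcium and 100% = 1 mM EGTA wells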
Beta2AR agonist – human beta-2 adrenergic receptor agonism by FAP; P07550; Am2.2-beta2AR cells, FAP receptor internalization, flow cytometry; response, % (test concentration not listed); 0.43% of 340,000 active;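 active = response above a set limit, near 3 SD of response in nonfluorescent compounds, cut at about 42% in these data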
Target sequence (P07550 whole entry, looked up): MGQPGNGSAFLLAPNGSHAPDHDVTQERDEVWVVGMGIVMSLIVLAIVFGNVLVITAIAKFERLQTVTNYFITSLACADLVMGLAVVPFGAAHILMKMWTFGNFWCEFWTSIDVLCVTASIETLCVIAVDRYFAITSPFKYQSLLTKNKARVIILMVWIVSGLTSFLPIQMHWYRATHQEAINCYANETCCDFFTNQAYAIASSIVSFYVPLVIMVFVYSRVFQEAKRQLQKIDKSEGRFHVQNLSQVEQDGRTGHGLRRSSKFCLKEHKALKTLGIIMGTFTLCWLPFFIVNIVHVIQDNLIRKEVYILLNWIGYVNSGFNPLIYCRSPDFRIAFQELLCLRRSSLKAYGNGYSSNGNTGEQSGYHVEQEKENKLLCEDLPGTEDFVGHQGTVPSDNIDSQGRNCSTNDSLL
T cell HTS – modulates CD8 T cell binding to vesicles | 2C CD8+ T cell-vesicle binding, flow cytometry; stronger effect = lower value | response (vesicle binding), % at 7 µM | 0.068% of 330,000 active | AID 2052;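 active = response, share of CD8 T cells binding vesicles, and their 90th percentile fluorescence all below set limits, cut at about 80% in these data, passing the limit was not always enough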;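 also: values below 100% mean blocked vesicle binding to the CD8+ T cells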
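Material: 2C TCR transgenic mouse naive CD8+ T cells, MACS-purified. Also added: QL9-charged Drosophila Ld/ICAM-1/B7-1 vesicles. Timing: binding 1.5 h at 37 °C. Measured by: high-throughput flow cytometry with anti-B7-1 and anti-CD8 staining. Read-out: percent CD8+ FL2 mean versus row control. Controls: Unloaded micro-vesicles (low), QL9 vesicles with 0.7% DMSO (high).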
Granule exo inh – lytic granule exocytosis inhibition; TALL-104 LAMP-1 surface exposure, flow cytometry; cells stimulated with thapsigargin and PMA; inhibition, % at 10 µM; 0.66% of 360,000 active; AID 651702;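 active = inhibition above about 55%, limit read from the data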
V-ATPase pHluor – yeast V-ATPase proton transport regulation by pHLuorin; S. cerevisiae, pHLuorin cytosolic pH fluorescence; response, % at 10 µM; 0.37% of 350,000 active; in the data active = response mostly above about 7.3%, no sharp cut-off; inactive = mostly below about 5.4%; also: actives read high
Beta2AR ag CP1 – agonists of human beta-2 adrenergic receptor. 25% of 1,100 active. percent response (surface receptor), % at 10 µM. shares compounds with Beta2AR agonist. Am2.2-beta2AR cells, FAP surface receptor, flow cytometry; stronger effect = lower value;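 active = surface receptor percent response at or below 58%, roughly 3 SD from nonfluorescent compounds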
B2AR FAP counter – fluorescence artifact in beta-2AR agonist FAP counterscreen. shares compounds with Beta2AR agonist. Am2.2 cells, FAP fluorogen flow cytometry; stronger effect = lower value. calls only at 10 µM. 1,100 tested, under 10 active;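 active = percent response below a set limit in fluorescence channel 1 and below 50% in channel 8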
VATPase regulator – modulates yeast V-ATPase proton transport | shares compounds with V-ATPase pHluor | S. cerevisiae pHLuorin cytosolic pH | response, % at 10 µM | 2% of 980 active; in the data active = response above about 24%;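 also: plate controls were vehicle wells for no effect and positive control wells for full effect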
Granule exo CP1 – blocks lytic granule exocytosis. 11% of 1,500 active. inhibition, % at 10 µM. shares compounds with Granule exo inh. AID 651954. TALL-104 cells, LAMP-1 externalization, flow cytometry; stimulated with PMA plus thapsigargin; in the data active = inhibition above about 60%;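 also: 0% = stimulated vehicle wells and 100% = unstimulated wells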
rCAG binder conf – r(CAG) RNA repeat binding, confirmation | shares compounds with rCAG RNA binder | TO-PRO-1 dye displacement fluorescence | inhibition, % at 3 µM | 70% of 4,300 active | AID 652065;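 active = inhibition above a per-plate cutoff, the mean inhibition of sample wells plus 3 SD, cut at about 35% in these data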;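 also: loss of TO-PRO-1 fluorescence as compound displaces dye from 1x1 AA loop RNA; 0% = DMSO only wells and 100% = 100 µM mitoxantrone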
DNA CAG counter – counter-screen for rCAG RNA binders: DNA CAG dye complex inhibitors; shares compounds with rCAG RNA binder; d(CAG) DNA oligo TO-PRO-1 dye displacement, fluorescence; inhibition, % at 3 µM; 94% of 4,300 active; AID 652068;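 active = inhibition above its plate's cutoff, the mean test-well inhibition plus 3 SD, cut at about 4.8% in these data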;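 also: 0% = DNA dye mix with DMSO and 100% = 100 µM mitoxantrone; hits displace the dye from DNA and so lower well fluorescence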
* marks the source's active call; other numbers are inactive results; i = inactive; · = no result given.

SMILES	rCAG RNA binder	MPTP inh	Beta2AR agonist	T cell HTS	Granule exo inh	V-ATPase pHluor	Beta2AR ag CP1	B2AR FAP counter	rCAG binder conf	DNA CAG counter	others
CN(C)CCC(=O)c1ccc(F)cc1	0	0	-9	612	3	1	·	·	·	·	VATPase regulator=11
CSc1ccc(/C=C(/Sc2nnc(-c3ccccc3)o2)C(=O)O)cc1	6	-2	-10	159	0	0	·	·	·	·	VATPase regulator=-34
Cc1ccc(NS(=O)(=O)c2cccc(C(=O)N3CCCCCCC3)c2)cc1	-5	-1	-4	335	1	11*	·	·	·	·	VATPase regulator=-1
COc1cccc(/C=C2/SC(=S)N(CCCC(=O)Nc3ccc(O)cc3)C2=O)c1	10	1	-2	319	12	1	·	·	·	·
Cc1ccc(S(=O)(=O)N/N=C\c2ccc(Cl)c([N+](=O)[O-])c2)cc1	13	5	-6	207	-4	4	·	·	·	·
CCCCn1c(=N)n(CC(=O)c2ccc(Br)s2)c2ccccc21	17	7	82*	100	82*	0	0.9*	i	·	·	Granule exo CP1=96*
O=C(Nc1ccc(S(=O)(=O)Nc2nccs2)cc1)c1cccc(N2C(=O)c3ccccc3C2=O)c1	69*	1	2	200	-14	0	108	i	58*	23*
N#CC(C(=S)Nc1ccccc1)c1nc2ccccc2[nH]1 (stereo not drawn)	65*	20	-7	i	28	-3	131	i	46*	16*
CSc1nc(SCCO)c2sc3nc(-c4ccco4)c4c(c3c2n1)CC(C)(C)OC4	39*	2	100*	·	3	4	6.5*	i	39*	20*
CCOC(=O)c1ccc(N2C(=O)c3n[nH]c(-c4ccco4)c3C2c2cccc([N+](=O)[O-])c2)cc1 (stereo not drawn)	74*	-17	85*	373	1	-1	23*	i	19	14*
Cc1ccc(OCCC(=O)Nc2ccc(C)c(F)c2)cc1	-4	3	1	115	-2	0	·	·	·	·
O=C(COc1ccc(S(=O)(=O)N2CCOCC2)cc1)Nc1ccccc1Cl	0	0	1	390	-4	-3	117	i	·	·
COc1ccc([C@H]2C[C@@H](O)[C@H](n3cc(-c4ccc(F)cc4)nn3)CN2C(=O)C2CCCCC2)cc1	7	-1	·	·	2	7.0*	·	·	·	·	VATPase regulator=1
NNC(=O)CNc1ccccc1Cl	2	1	-1	545	-2	8.4*	·	·	·	·	VATPase regulator=3
O=C(N/N=C/C(Cl)=C/c1ccc([N+](=O)[O-])cc1)C(=O)Nc1ccc(C(=O)O)cc1	-1	2	-4	578	6	0	·	·	·	·
CCn1nc(NS(=O)(=O)c2ccccc2)c2cc3cccc(C)c3nc21	41*	6	5	489	0	0	·	i	33	11*
O=C(Cn1cnc2ccccc2c1=O)N1CCN(Cc2ccc(F)cc2)CC1	4	·	·	·	·	·	·	·	·	·
COc1ccccc1-c1cc(C(F)(F)F)nc(S(=O)(=O)CCCC(=O)N2CCCCC2C)n1 (stereo not drawn)	-7	-4	35	734	64*	0	66	i	·	·	Granule exo CP1=4
C=CCN1C(C(=O)OC)CN(Cc2cn(CCC3OCCO3)nn2)CCS1(=O)=O (stereo not drawn)	3	·	·	·	·	·	·	·	·	·
